In ChEMBL document CHEMBL2163238, “Design, synthesis, and biological evaluation of N-alkylated deoxynojirimycin (DNJ) derivatives for the treatment of dengue virus infection” (J Med Chem, 2012):

What was measured:
[1] = Antiviral activity against 1 MOI BVDV NADL infected in MDBK cells assessed as reduction in viral titer after 22 hrs; format: functional, cell-based, Bovine viral diarrhea virus 1-NADL
Procedure, shortened: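 MDBK cells (2×10^5) infected 24 h after seeding with BVDV NADL at MOI 1, with 1 h adsorption at 37 °C. Washed, then compounds at 0.1–100 μM. Media harvested 22 h post-infection and plaque-titrated on MDBK under 1% methylcellulose for 3 days. Plaques counted directly or after neutral red staining. EC50 from dose–response curves, mean of 3 independent experiments.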

[2] = Cytotoxicity against BHK cells assessed as cell viability by MTT assay; format: cell-based, Mesocricetus auratus; settings: hamster
[3] = tested on: dengue virus type 2; experiment: Antiviral activity against 0.01 MOI DENV-2 NGC infected in BHK cells assessed as reduction in viral titer after 48 hrs; format: functional, organism-based
Procedure, shortened: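 BHK cells infected with DENV-2 New Guinea C at MOI 0.01 for 1 h. Inoculum removed, then compounds at 0.1–100 μM for 48 h at 37 °C. Supernatants titrated on Vero monolayers as 10-fold dilutions under 0.5% methylcellulose for 3–5 days. Foci detected by 4G2 immunostaining or crystal violet plaques. EC50 from dose–response curves, mean of 3 independent experiments.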

[4] = Selectivity index, ratio of CC50 for BHK cells to EC50 for DENV-2 NGC infected in BHK cells
Procedure, shortened: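 BHK cells infected with DENV-2 New Guinea C at MOI 0.01 for 1 h, then compounds at 0.1–100 μM for 48 h at 37 °C. Supernatant titrated on Vero cells under 0.5% methylcellulose, 3–5 days; foci by 4G2 immunostaining or crystal violet plaques. EC50 from yield curves; MTT CC50 in uninfected BHK; SI = CC50/EC50.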

[5] = Selectivity index, ratio of CC50 for MDBK cells to EC50 for BVDV NADL infected in MDBK cells
Procedure, shortened: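 MDBK cells infected with BVDV NADL at MOI 1, 1 h at 37 °C, washed, then compounds at 0.1–100 μM. Media harvested at 22 h, plaque-titrated on MDBK under 1% methylcellulose for 3 days, neutral red or direct count. EC50 from yield curves; MTT CC50 in uninfected MDBK; SI = CC50/EC50.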

[6] = Cytotoxicity against MDBK cells assessed as cell viability by MTT assay; format: cell-based, Bos taurus; settings: cattle
[7] = Bovine viral diarrhea virus isolates and strains, MDBK, 22 h

## OC[C@@H]1[C@@H](O)[C@H](O)[C@@H](O)CN1CCCCCCOc1ccccc1
[1]; [7]
  EC50: 0.9 µM
[2]
  CC50: > 500 µM
[3]
  EC50: 1.7 µM
[4]
  Ratio CC50/EC50: >294
[5]
  Ratio CC50/EC50: >556
[6]
  CC50: > 500 µM

## OC[C@@H]1[C@@H](O)[C@H](O)[C@@H](O)CN1CCCCCCOc1ccc(F)cc1
[1]; [7]
  EC50: 0.3 µM
[2]
  CC50: > 500 µM
[3]
  EC50: 1.1 µM
[4]
  Ratio CC50/EC50: >455
[5]
  Ratio CC50/EC50: >1667
[6]
  CC50: > 500 µM

## CCC1CCC(OCCCCCCN2C[C@H](O)[C@@H](O)[C@H](O)[C@H]2CO)CC1 (stereo partly specified)
[1]; [7]
  EC50: 0.4 µM
[2]
  CC50: 475 µM
[3]
  EC50: 0.3 µM
[4]
  Ratio CC50/EC50: 1583
[5]
  Ratio CC50/EC50: >1250
[6]
  CC50: > 500 µM

## OC[C@@H]1[C@@H](O)[C@H](O)[C@@H](O)CN1CCCc1ccccc1OC1CCCCC1
[1]; [7]
  EC50: 24 µM
[5]
  Ratio CC50/EC50: >175
[6]
  CC50: 420 µM

## CC1CCCC(OCCCCCCN2C[C@H](O)[C@@H](O)[C@H](O)[C@H]2CO)C1 (stereo partly specified)
[1]; [7]
  EC50: 0.3 µM
[5]
  Ratio CC50/EC50: >1667
[6]
  CC50: > 500 µM

## CC1CCCC(OCCCCCCN2C[C@H](O)[C@@H](O)[C@H](O)[C@H]2CO)C1C (stereo partly specified)
[1]; [7]
  EC50: 1.2 µM
[5]
  Ratio CC50/EC50: >417
[6]
  CC50: > 500 µM

## OC[C@@H]1[C@@H](O)[C@H](O)[C@@H](O)CN1CCC#CCCOc1cc(F)ccc1F
[1]; [7]
  EC50: 47 µM
[2]
  CC50: > 500 µM
[3]
  EC50: 20 µM
[4]
  Ratio CC50/EC50: >25
[5]
  Ratio CC50/EC50: >11
[6]
  CC50: > 500 µM

## CCCOc1ccc(CCCN2C[C@H](O)[C@@H](O)[C@H](O)[C@H]2CO)cc1
[1]; [7]
  EC50: 0.2 µM
[2]
  CC50: > 500 µM
[3]
  EC50: 0.5 µM
[4]
  Ratio CC50/EC50: >1000
[5]
  Ratio CC50/EC50: >2500
[6]
  CC50: > 500 µM

## OC[C@@H]1[C@@H](O)[C@H](O)[C@@H](O)CN1CCCc1ccc(OC2CCCCC2)cc1
[1]; [7]
  EC50: 5.5 µM
[5]
  Ratio CC50/EC50: 54
[6]
  CC50: 295 µM

## COc1ccc(OCCCCCCN2C[C@H](O)[C@@H](O)[C@H](O)[C@H]2CO)cc1
[1]; [7]
  EC50: 1 µM
[2]
  CC50: > 500 µM
[3]
  EC50: 4 µM
[4]
  Ratio CC50/EC50: >125
[5]
  Ratio CC50/EC50: >500
[6]
  CC50: > 500 µM

## CCC1CCCCC1OCCCCCCN1C[C@H](O)[C@@H](O)[C@H](O)[C@H]1CO (stereo partly specified)
[1]; [7]
  EC50: 1.5 µM
[5]
  Ratio CC50/EC50: 300
[6]
  CC50: 450 µM

## CC1CC(OCCCCCCN2C[C@H](O)[C@@H](O)[C@H](O)[C@H]2CO)CC(C)(C)C1 (stereo partly specified)
[1]; [7]
  EC50: 0.8 µM
[5]
  Ratio CC50/EC50: 312
[6]
  CC50: 250 µM

## CCCCCC#CCCN1C[C@H](O)[C@@H](O)[C@H](O)[C@H]1CO
[1]; [7]
  EC50: > 100 µM
[6]
  CC50: > 500 µM

## OC[C@@H]1[C@@H](O)[C@H](O)[C@@H](O)CN1CC/C=C/CCOc1cc(F)ccc1F
[1]; [7]
  EC50: 0.9 µM
[2]
  CC50: > 500 µM
[3]
  EC50: 2.2 µM
[4]
  Ratio CC50/EC50: >227
[5]
  Ratio CC50/EC50: >556

## CCCCCCCCCN1C[C@H](O)[C@@H](O)[C@H](O)[C@H]1CO
[1]; [7]
  EC50: 1.1 µM
[5]
  Ratio CC50/EC50: 318
[6]
  CC50: 350 µM

## OC[C@@H]1[C@@H](O)[C@H](O)[C@@H](O)CN1CCCCCCOc1cccnc1
[1]; [7]
  EC50: 2.5 µM
[5]
  Ratio CC50/EC50: >200
[6]
  CC50: > 500 µM

## CCC(CC)OCCCCCCN1C[C@H](O)[C@@H](O)[C@H](O)[C@H]1CO
[1]; [7]
  EC50: 3 µM
[5]
  Ratio CC50/EC50: 150
[6]
  CC50: 450 µM

## CCCCC1CCC(OCCCCCCN2C[C@H](O)[C@@H](O)[C@H](O)[C@H]2CO)CC1 (stereo partly specified)
[1]; [7]
  EC50: 1.8 µM
[5]
  Ratio CC50/EC50: 106
[6]
  CC50: 190 µM

## OC[C@@H]1[C@@H](O)[C@H](O)[C@@H](O)CN1CCCc1cccc(OC2CCCCC2)c1
[1]; [7]
  EC50: 3.5 µM
[5]
  Ratio CC50/EC50: 111
[6]
  CC50: 390 µM

## Cc1ccc(C(C)(C)C)c(OCCCCCCN2C[C@H](O)[C@@H](O)[C@H](O)[C@H]2CO)c1
[1]; [7]
  EC50: 0.6 µM
[5]
  Ratio CC50/EC50: 142
[6]
  CC50: 85 µM

## OC[C@@H]1[C@@H](O)[C@H](O)[C@@H](O)CN1CCCCCCOC1CCCCC1C1CCCCC1 (stereo partly specified)
[1]; [7]
  EC50: 0.5 µM
[5]
  Ratio CC50/EC50: 400
[6]
  CC50: 200 µM

## CCCC1CCCCC1OCCCCCCN1C[C@H](O)[C@@H](O)[C@H](O)[C@H]1CO (stereo partly specified)
[1]; [7]
  EC50: 0.5 µM
[5]
  Ratio CC50/EC50: 300
[6]
  CC50: 150 µM

## CC/C=C\CCCCCN1C[C@H](O)[C@@H](O)[C@H](O)[C@H]1CO
[1]; [7]
  EC50: 11 µM
[5]
  Ratio CC50/EC50: >45
[6]
  CC50: > 500 µM

## Cc1ccc(C(C)C)cc1OCCCCCCN1C[C@H](O)[C@@H](O)[C@H](O)[C@H]1CO
[1]; [7]
  EC50: 0.7 µM
[5]
  Ratio CC50/EC50: 129
[6]
  CC50: 90 µM

## OC[C@@H]1[C@@H](O)[C@H](O)[C@@H](O)CN1CCCCCCOc1c(F)cc(F)cc1F
[1]; [7]
  EC50: 5 µM
[5]
  Ratio CC50/EC50: >100
[6]
  CC50: > 500 µM

## OC[C@@H]1[C@@H](O)[C@H](O)[C@@H](O)CN1CC/C=C\CCOc1cc(F)ccc1F
[1]; [7]
  EC50: 2 µM
[3]
  EC50: 8.5 µM
[4]
  Ratio CC50/EC50: >59
[5]
  Ratio CC50/EC50: >250
[6]
  CC50: > 500 µM

## Cc1cccc(OCCCCCCN2C[C@H](O)[C@@H](O)[C@H](O)[C@H]2CO)c1.Cl
[1]; mdbk
  EC50: 0.4 µM
[5]
  Ratio CC50/EC50: >1250

## Cc1ccc(C(C)C)c(OCCCCCCN2C[C@H](O)[C@@H](O)[C@H](O)[C@H]2CO)c1
[1]; [7]
  EC50: 0.6 µM
[5]
  Ratio CC50/EC50: 103
[6]
  CC50: 62 µM

## OC[C@@H]1[C@@H](O)[C@H](O)[C@@H](O)CN1CCCCCCOc1cc(Cl)ccc1Cl
[1]; [7]
  EC50: 1.5 µM
[5]
  Ratio CC50/EC50: 213
[6]
  CC50: 320 µM

## OC[C@@H]1[C@@H](O)[C@H](O)[C@@H](O)CN1CCCCCCOc1ccccc1C(F)(F)F
[1]; [7]
  EC50: 1 µM
[5]
  Ratio CC50/EC50: >500
[6]
  CC50: > 500 µM

## CC(C)C(OCCCCCCN1C[C@H](O)[C@@H](O)[C@H](O)[C@H]1CO)C(C)C
[1]; [7]
  EC50: 7.5 µM
[5]
  Ratio CC50/EC50: >67
[6]
  CC50: > 500 µM

## OC[C@@H]1[C@@H](O)[C@H](O)[C@@H](O)CN1CCCCCCOc1ccccc1F
[1]; [7]
  EC50: 2.8 µM
[5]
  Ratio CC50/EC50: >179
[6]
  CC50: > 500 µM
